Results pooled from the literature.
Protocols differ between the studies behind these lines.
RPS6KA5: Ribosomal protein S6 kinase alpha-5 (RPS6KA5, Homo sapiens, UniProt O75582)
RPS6KA5 C-terminal kinase domain: Ribosomal protein S6 kinase alpha-5, C-terminal kinase domain (RPS6KA5, Homo sapiens, UniProt O75582)
RPS6KA5 N-terminal kinase domain: Ribosomal protein S6 kinase alpha-5, N-terminal kinase domain (RPS6KA5, Homo sapiens, UniProt O75582)

C#Cc1n[nH]c2c(-c3cn([C@@H](C)c4ccccc4)c(=O)[nH]c3=O)cc(F)cc12
inhibition (RPS6KA5; enzyme activity; inhibitor; 0.1 µM): -1.9%

N#CC1(c2ccccn2)CCN(Cc2cc(C(=O)O)c(=O)n3ccccc23)CC1
remaining binding (RPS6KA5 C-terminal kinase domain; cell-free assay; competition with immobilised ligand; 1 µM): 83%

O=c1[nH]c2ccccc2n1C1CCN(Cc2ccc(-c3[nH]c4cc5ncnc5cc4nc3-c3ccccc3)cc2)CC1
remaining signal (RPS6KA5; cell-free assay; 0.5 µM): 103%

Cc1nn(C)cc1-c1nc2c(N3CCN(Cc4ccc(Cl)cc4)CC3)c(Cl)cnc2[nH]1
remaining binding (RPS6KA5 C-terminal kinase domain; binding; competition with immobilised ligand; 1 µM): 100%

C#Cc1n[nH]c2c(-c3cn([C@@H](C)c4ccccn4)c(=O)[nH]c3=O)cc(F)cc12
inhibition (RPS6KA5; enzyme activity; inhibitor; 0.1 µM): 2%

Cn1cc(-c2cccc(N3CCc4c(sc5c4CC(C)(C)C5)C3=O)c2CO)cc(Nc2ccncn2)c1=O
inhibition (RPS6KA5; enzyme activity; inhibitor; 1 µM): 2%

Nc1ncc(-c2nc(N3CCOCC3)nc(N3CCOCC3)n2)c(C(F)F)n1
remaining binding (RPS6KA5 N-terminal kinase domain; binding; competition with immobilised ligand; 10 µM): 88%

Cn1cncc1[C@@](O)(COc1ccc(C#N)cc1-c1ccc(OC(F)(F)F)cc1)c1ccc(C#N)cc1
remaining binding (RPS6KA5 N-terminal kinase domain; cell-free assay; competition with immobilised ligand; 1 µM): 88%

Cn1cc(-c2cc(F)cc(N3CCn4c(cc5c4CCCC5)C3=O)c2CO)cc(Nc2ccc(N3CCN(C4COC4)CC3)cn2)c1=O
inhibition (RPS6KA5; enzyme activity; inhibitor; 0.1 µM): 13%

CC(C)(C)c1cc(C=C(C#N)C#N)cc(Br)c1O
remaining activity (RPS6KA5; enzyme activity; inhibitor; 0.5 µM): 108%
